Key:
LNCaP [1] = assay: Growth inhibition of human LNCAP cells after 4 days by MTT assay in presence of 10% fetal bovine serum; assay type: functional, cell-based; conditions: 96 h
Method in brief: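 LNCaP cells were cultured in MEM with 10% FBS in 96-well plates against 0.1% DMSO vehicle. Viable cells were estimated by MTT conversion to formazan, read as absorbance at 550 nm. IC50 was derived from growth inhibition relative to vehicle. Values are mean ± SEM.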

MCF7 [2] = assay: Growth inhibition of human MCF7 cells at 10 uM after 4 days by MTT assay in presence of 10% fetal bovine serum relative to control; assay type: functional; conditions: MCF7, 96 h, read-out: GI
Method in brief: (§1)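 LNCaP or MCF-7 cells in MEM with 10% FBS were given test compound at 10 µM or 0.1% DMSO vehicle; MCF-7 exposure was four days. MTT read-out at 550 nm. Inhibition was calculated as (OD vehicle − OD test) × 100 / OD vehicle. Values are mean ± SEM, n = 4, ANOVA versus vehicle.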

MCF7 [3] = assay: Growth inhibition of human MCF7 cells after 4 days by MTT assay in presence of 10% fetal bovine serum; assay type: functional, cell-based; conditions: MCF7, 96 h
LNCaP [4] = assay: Growth inhibition of human LNCAP cells at 10 uM after 4 days by MTT assay in presence of 10% fetal bovine serum relative to control; assay type: functional; conditions: 96 h, read-out: GI; method in brief: as §1
MCF7 [5] = assay: Growth inhibition of human MCF7 cells at 10 uM after 4 days by MTT assay in presence of 5% heat-inactivated fetal bovine serum treated with dextran-coated charcoal and 17-beta-estradiol relative to ICI-182780; assay type: functional; conditions: MCF7, 96 h, read-out: GI
Method in brief: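 MCF-7 cells in MEM with 5% dextran-coated-charcoal-treated heat-inactivated FBS plus 1 nM 17β-estradiol were exposed for four days to test compound (10 µM), ICI 182,780 (1 µM) or vehicle. MTT absorbance was read at 550 nm. Effect was calculated as (OD vehicle − OD test) × 100 / (OD vehicle − OD ICI 182,780). Values are mean ± SEM of at least three assays.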

MCF7 [6] = assay: Growth inhibition of human MCF7 cells after 4 days by MTT assay in presence of 5% heat-inactivated fetal bovine serum treated with dextran-coated charcoal and 17-beta-estradiol; assay type: functional, cell-based; conditions: MCF7, 96 h
K562 = assay: Cytotoxicity against human K562 cells; assay type: functional, cell-based
HeLa = assay: Cytotoxicity against human HeLa cells; assay type: functional, cell-based
LNCaP [7] = assay: Growth inhibition of human LNCAP cells at 1 uM after 4 days by MTT assay; assay type: functional; conditions: 96 h, read-out: GI
LNCaP [8] = assay: Cytotoxicity against human LNCAP cells after 4 days by MTT assay; assay type: functional, cell-based; conditions: 96 h
Method in brief: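 LNCaP cells grown in minimal essential medium with 10% FBS, exposed to secosterols for four days in 96-well plates, with 0.1% DMSO as vehicle. Viable cells were estimated from MTT conversion to formazan, read at 550 nm. Absorbance was expressed relative to vehicle (100%), and IC50 was taken from growth inhibition, mean ± SEM of ≥3 independent assays.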

MCF7 [9] = assay: Growth inhibition of human MCF7 cells at 1 uM after 4 days by MTT assay; assay type: functional; conditions: MCF7, 96 h, read-out: GI
MCF7 [10] = assay: Cytotoxicity against human MCF7 cells after 4 days by MTT assay; assay type: functional, cell-based; conditions: MCF7, 96 h
Method in brief: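 MCF-7 cells in minimal essential medium, with either 10% FBS or 5% dextran-charcoal-treated FBS plus 1 nM 17β-estradiol, were exposed to secosterols for four days. Vehicle was 0.1% DMSO. Read-out was MTT formazan absorbance at 550 nm, expressed as % of vehicle. IC50 was derived from growth inhibition, mean ± SEM of ≥3 independent assays.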

SMILES | IC50 (LNCaP [1]) | inhibition of growth at 10 µM (MCF7 [2]) | IC50 (MCF7 [3]) | inhibition of growth at 10 µM (LNCaP [4]) | inhibition of growth at 10 µM (MCF7 [5]) | IC50 (MCF7 [6]) | IC50 (K562) | IC50 (HeLa) | inhibition of growth at 1 µM (LNCaP [7]) | IC50 (LNCaP [8]) | inhibition of growth at 1 µM (MCF7 [9]) | IC50 (MCF7 [10])
CC(=O)OCC[C@]1(C)[C@@H]([C@H](C)/C=C/C(C)C)CC[C@H]1C1=C[C@H](O)[C@H]2C[C@@H](O)CC[C@]2(C)C1=O | 7 µM | 34% | 7.6 µM | 76% | 86% | 7.4 µM | 6.5 µM | 7 µM |  |  |  | 
CCC(C)/C=C/[C@@H](C)[C@H]1CC[C@@H](C2=C[C@H](O)[C@H]3C[C@@H](O)CC[C@]3(C)C2=O)[C@]1(C)CCOC(C)=O (some centres not stated) | 5.4 µM | 49% | 7 µM | 83% | 90% | 5.4 µM |  |  |  |  |  | 
C=C(CC[C@@H](C)[C@H]1CC[C@@H](C2=C[C@H](O)[C@H]3C[C@@H](O)CC[C@]3(C)C2=O)[C@]1(C)CCOC(C)=O)C(C)C |  | ≤ 10% |  | ≤ 10% | 50% | 3.8 µM |  |  |  |  |  | 
CC(=O)OCC[C@]1(C)[C@@H]([C@H](C)/C=C\C(C)C(C)C)CC[C@H]1C1=C[C@H](O)[C@H]2C[C@@H](O)CC[C@]2(C)C1=O (some centres not stated) | 6.7 µM | 27% |  | 45% | 62% | 6 µM |  |  |  |  |  | 
C[C@]12CC[C@@H]3c4ccc(O)cc4C[C@@H](CCCCCCCCC[S+]([O-])CCCC(F)(F)C(F)(F)F)[C@H]3[C@@H]1CC[C@@H]2O (some centres not stated) [FULVESTRANT] |  |  |  |  |  |  |  |  | 100% | 0.018 µM | 100% | 0.018 µM
